Reference: ChEMBL document CHEMBL4346697, “Probing structural requirements for human topoisomerase I inhibition by a novel N1-Biphenyl fluoroquinolone” (Eur J Med Chem, 2019)
The source made the active and inactive calls. The calls are words filed in the database; no cut-off is given here.

Legend:
DNA topoisomerase 1 = target: T1, DNA topoisomerase 1 (Homo sapiens, UniProt P11387); assay: Inhibition of human topoisomerase 1 using supercoiled pBR322 plasmid DNA as substrate after 15 mins by ethidium bromide staining based agarose gel electrophoresis method
T1 sequence (P11387 whole entry): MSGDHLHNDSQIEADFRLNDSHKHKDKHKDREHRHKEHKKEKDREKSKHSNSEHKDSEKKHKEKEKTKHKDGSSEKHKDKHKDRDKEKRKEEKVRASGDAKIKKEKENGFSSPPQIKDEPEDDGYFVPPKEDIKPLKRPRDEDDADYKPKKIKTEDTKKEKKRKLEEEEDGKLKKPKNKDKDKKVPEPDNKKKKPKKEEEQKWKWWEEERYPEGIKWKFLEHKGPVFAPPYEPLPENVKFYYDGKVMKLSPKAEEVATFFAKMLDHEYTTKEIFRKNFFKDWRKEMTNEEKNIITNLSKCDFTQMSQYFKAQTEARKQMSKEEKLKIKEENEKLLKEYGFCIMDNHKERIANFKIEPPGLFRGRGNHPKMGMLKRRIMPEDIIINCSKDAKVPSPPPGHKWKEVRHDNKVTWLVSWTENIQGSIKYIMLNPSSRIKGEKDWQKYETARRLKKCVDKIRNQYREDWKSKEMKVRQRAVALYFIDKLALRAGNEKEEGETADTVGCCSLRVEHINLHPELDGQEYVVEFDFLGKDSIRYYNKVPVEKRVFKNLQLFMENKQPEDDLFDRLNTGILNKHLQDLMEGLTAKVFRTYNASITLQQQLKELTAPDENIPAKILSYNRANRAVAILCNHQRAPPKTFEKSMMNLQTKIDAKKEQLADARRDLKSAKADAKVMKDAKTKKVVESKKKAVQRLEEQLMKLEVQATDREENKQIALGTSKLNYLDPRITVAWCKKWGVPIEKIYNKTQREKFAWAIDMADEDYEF
How it was run: (§1)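 hTopo I (1 unit) relaxed 0.3 μg supercoiled plasmid in 50 mM Tris-HCl pH 7.5, 100 mM NaCl, 10 mM MgCl2, 1 mM DTT, 50 μg/ml BSA with varied compound concentrations, at 37°C for 15 min.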

[1] = target: T2, DNA topoisomerase 1 (Homo sapiens) (UniProt P11387); assay: Inhibition of human topoisomerase 1 at 200 uM using supercoiled pBR322 plasmid DNA as substrate after 15 mins by ethidium bromide staining based agarose gel electrophoresis method relative to control; how it was run: as §1
T2 sequence (whole entry): T1 sequence (P11387 whole entry)

Calf thymus DNA = assay: Binding affinity to calf thymus DNA assessed as bathochromic shift at 25 uM by fluorescence spectra analysis; type: nucleic-acid assay; conditions: Bos taurus
How it was run: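 Compound at 25 μM, with calf thymus DNA at 0 or 400 μM, in 10 mM Tris-HCl pH 7.4 at room temperature; final DMSO ≤5%. Emission spectra were recorded from 320–600 nm to look for a bathochromic shift. DNA was dissolved in the same buffer, checked by A260/A280 (1.8–1.9) and quantified at 260 nm (ε 6600 M−1 cm−1 per nucleotide).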

[2] = Binding affinity to d(CCTTACGTGCATAGTCATTCATGACCG) dsDNA (unknown origin) assessed as bathochromic shift at 25 uM by fluorescence spectra analysis
How it was run: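 The 27-bp duplex was made by annealing complementary strands 1:1 at 95°C for 2 min, then cooling to room temperature. Compound at 25 μM, with dsDNA at 0–200 μM, in 10 mM Tris-HCl pH 7.4 at room temperature; DMSO ≤5% final. Spectra and intensity were read after blank subtraction, normalized to the no-DNA signal; technical replicates, n=3.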

[3] = tested on: Panel NCI-60 (60 carcinoma cell lines); assay: Antiproliferative activity against human NCI60 cells; type: functional

SMILES	IC50 (DNA topoisomerase 1)	other results
O=C(O)c1cn(Cc2ccc(-n3cccn3)cc2)c2cc(N3CC4CNCC4C3)c(F)cc2c1=O (centres undefined)	173 µM	
NC[C@@H]1CCN(c2cc3c(cc2F)c(=O)c(C(=O)O)cn3Cc2ccc(-n3cccn3)cc2)C1	91.6 µM	
CNCCCCNc1c(F)cc2c(=O)c(C(=O)O)cn(Cc3ccc(-c4ccccc4)cc3)c2c1OC	> 200 µM	inhibition [1]: 10%
O=C(O)c1cn(Cc2ccc(-n3cccn3)cc2)c2cc(NC[C@@H]3CCNC3)c(F)cc2c1=O		inhibition [1]: 10%
NC[C@@H]1CCN(c2ccc3c(=O)c(C(=O)O)cn(Cc4ccc(-n5cccn5)cc4)c3c2)C1	61 µM	
CNC(=O)c1cn(Cc2ccc(-c3ccccc3)cc2)c2c(OC)c(N3CC[C@@H](CN)C3)c(F)cc2c1=O	82.1 µM	
CNC[C@@H]1CCN(c2cc3c(cc2F)c(=O)c(C(=O)O)cn3Cc2ccc(-n3cccn3)cc2)C1	> 200 µM	inhibition [1]: 10%
NC[C@@H]1CCN(c2cc3c(cc2F)c(=O)c(C(=O)O)cn3Cc2nc(-c3ccncc3)no2)C1	> 200 µM	inhibition [1]: 10%
COc1c(N2CC[C@@H](CN)C2)c(F)cc2c(=O)c(C(=O)O)cn(Cc3ccc(-c4ccccc4)cc3)c12		Activity (Calf thymus DNA): inactive; Activity [2]: inactive; GI50 [3]: 1.9 µM
CC(c1nc(-c2ccncc2)no1)n1cc(C(=O)O)c(=O)c2cc(F)c(N3CC[C@@H](CN)C3)cc21 (some centres undefined)	> 200 µM	inhibition [1]: 10%
NC[C@@H]1CCN(c2cc3c(cc2F)c(=O)c(C(=O)O)cn3Cc2ccc(-c3ccc(F)cc3)cc2)C1	69.6 µM	
NC[C@@H]1CCN(c2cc3c(cc2F)c(=O)c(C(=O)O)cn3Cc2cc(-c3ccccc3)no2)C1	58.3 µM	
COc1c(N2CC[C@@H](CN)C2)c(F)cc2c(=O)c(C(=O)O)cn(Cc3ccc(-n4cccn4)cc3)c12	> 200 µM	inhibition [1]: 10%
COc1c(N2CC[C@@H](CN)C2)c(F)cc2c(=O)c(C(N)=O)cn(Cc3ccc(-c4ccccc4)cc3)c12	184 µM	
COc1c(N2CC[C@@H](CN)C2)c(F)cc2c(=O)c(C(=O)O)cn(Cc3ccc(-c4ccc(F)cc4)cc3)c12	60.9 µM	
COc1c(N2CC[C@@H](CN)C2)c(F)cc2c(=O)c(C(=O)NO)cn(Cc3ccc(-c4ccccc4)cc3)c12	35.9 µM	
CNC(=O)c1cn(Cc2ccc(-c3ccccc3)cc2)c2c(OC)c(NC)c(F)cc2c1=O		inhibition [1]: inactive
COc1c(F)c(F)cc2c(=O)c(C(=O)O)cn(Cc3ccc(-c4ccccc4)cc3)c12		inhibition [1]: inactive
COc1c(N2CC[C@@H](CN)C2)c(F)cc2c(=O)c(C(=O)O)cn(Cc3cc(-c4ccccc4)no3)c12	178 µM	
CNCCCNc1c(F)cc2c(=O)c(C(=O)O)cn(Cc3ccc(-c4ccccc4)cc3)c2c1OC	101 µM	
COc1c(N2CC[C@@H](N)C2)c(F)cc2c(=O)c(C(=O)O)cn(Cc3ccc(-c4ccc(F)cc4)cc3)c12	58.6 µM	
COc1c(N2CC[C@@H](C(N)=O)C2)c(F)cc2c(=O)c(C(=O)O)cn(Cc3ccc(-c4ccccc4)cc3)c12	> 200 µM	inhibition [1]: 10%
COc1c(N2CC[C@@H](CN)C2)c(F)cc2c(=O)c(C(=O)O)cn(Cc3ccc4ccccc4c3)c12		GI50 [3]: 3.1 µM
O=C(O)c1cn(Cc2ccc(-n3cccn3)cc2)c2cc(N3C[C@H]4CCNC[C@H]4C3)c(F)cc2c1=O	31.3 µM	
COC(=O)c1cn(Cc2ccc(-c3ccccc3)cc2)c2c(OC)c(N3CC[C@@H](CN)C3)c(F)cc2c1=O	71.4 µM	

Second part, led by results:

IC50 (DNA topoisomerase 1)	SMILES	other results
> 200 µM	COc1c(NCCN)c(F)cc2c(=O)c(C(=O)O)cn(Cc3ccc(-c4ccccc4)cc3)c12	inhibition [1]: 10%
63.6 µM	CNCCCNc1cc2c(cc1F)c(=O)c(C(=O)O)cn2Cc1ccc(-c2ccccc2)cc1	
72.8 µM	NCCNc1cc2c(cc1F)c(=O)c(C(=O)O)cn2Cc1ccc(-c2ccccc2)cc1	
> 200 µM	CNCCNc1cc2c(cc1F)c(=O)c(C(=O)O)cn2Cc1ccc(-c2ccccc2)cc1	inhibition [1]: 10%
168 µM	CNC[C@@H]1CCN(c2cc3c(cc2F)c(=O)c(C(=O)O)cn3Cc2ccc(-c3ccccc3)cc2)C1	
92.2 µM	COc1c(N2CC[C@@H](N)C2)c(F)cc2c(=O)c(C(=O)O)cn(Cc3ccc(-c4ccccc4)cc3)c12	
104 µM	O=C(O)c1cn(Cc2ccc(-c3ccccc3)cc2)c2cc(NC[C@@H]3CCNC3)c(F)cc2c1=O	
155 µM	CNC[C@@H]1CCN(c2c(F)cc3c(=O)c(C(=O)O)cn(Cc4ccc(-c5ccccc5)cc4)c3c2OC)C1	
187 µM	O=C(O)c1cn(Cc2ccc(-n3cccn3)cc2)c2cc(NC[C@H]3CCNC3)c(F)cc2c1=O	
61 µM	O=C(O)c1cn(Cc2ccc(-c3ccccc3)cc2)c2cc(N3C[C@H]4CCNC[C@H]4C3)c(F)cc2c1=O	
61.2 µM	NC[C@@H]1CCN(c2ccc3c(=O)c(C(=O)O)cn(Cc4ccc(-c5ccccc5)cc4)c3c2)C1	
88.3 µM	CNCCCCNc1cc2c(cc1F)c(=O)c(C(=O)O)cn2Cc1ccc(-c2ccccc2)cc1	
> 200 µM	CNCCNc1c(F)cc2c(=O)c(C(=O)O)cn(Cc3ccc(-c4ccccc4)cc3)c2c1OC	inhibition [1]: 10%
> 200 µM	COc1c(N2CC[C@@H](CO)C2)c(F)cc2c(=O)c(C(=O)O)cn(Cc3ccc(-c4ccccc4)cc3)c12	inhibition [1]: 10%
15.6 µM	NC[C@@H]1CCN(c2cc3c(cc2F)c(=O)c(C(=O)O)cn3Cc2ccc(-c3ccccc3)cc2)C1	Activity (Calf thymus DNA): inactive; Activity [2]: inactive
34.8 µM	CN[C@@H]1CCN(c2cc3c(cc2F)c(=O)c(C(=O)O)cn3Cc2ccc(-c3ccccc3)cc2)C1	
57.7 µM	CN[C@@H]1CCN(c2c(F)cc3c(=O)c(C(=O)O)cn(Cc4ccc(-c5ccccc5)cc4)c3c2OC)C1	
100 µM	O=C(O)c1cn(Cc2ccc(-c3ccccc3)cc2)c2cc(NC[C@H]3CCNC3)c(F)cc2c1=O	
33.3 µM	O=C(O)c1cn(Cc2ccc(-c3ccccc3)cc2)c2cc(N3CC4CNCC4C3)c(F)cc2c1=O (centres undefined)	
63.6 µM	N[C@@H]1CCN(c2cc3c(cc2F)c(=O)c(C(=O)O)cn3Cc2ccc(-c3ccccc3)cc2)C1	
